Results published in the EternaBench riboswitch data.

Tested on: MS2 coat protein
Assay: apparent Kd, MS2 coat protein; higher = weaker binding; RNA-MaP array; FMN 200 µM where present
Method in brief: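 Designs on Illumina sequencing-chip clusters, transcribed by stalled E. coli RNA polymerase, were exposed to SNAP-549-labelled MS2 coat protein in doubling steps from 0.7 or 1.5 nM up to 3 µM, without and then with constant ligand. The buffer held 100 mM Tris-HCl pH 7.5, 80 mM KCl, 4 mM MgCl2, BSA, DTT, yeast tRNA and Tween-20. Apparent Kd values are medians of filtered per-cluster binding-curve fits to green signal normalised to red-channel RNA signal and control-cluster median Fmax.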

[1] = designed as: OFF switch for flavin mononucleotide, no ligand
[2] = ligand present: flavin mononucleotide, designed as: OFF switch for flavin mononucleotide
[3] = designed as: ON switch for flavin mononucleotide, no ligand
[4] = ligand present: flavin mononucleotide, designed as: ON switch for flavin mononucleotide

Row | Sequence | apparent Kd [1] [nM] | apparent Kd [2] [nM] | apparent Kd [3] [nM] | apparent Kd [4] [nM]
1 | AUACAUGAGGAUCACCCAUGUUACUGGGUCUAUAUAGAACGUAGAAGGAUGUAUUGAAGAAGAUCAUAGGAUAUACUUUAUAGU | 49.9 | 38.9 | – | –
2 | ACAUGUCGUGAGAAGGACGGCGUGCAUAGCGCCGUAGGAUAUCAAGACAUGAGGAUCACCCAUGUACGCGUGUCCAGCCGUGCU | 65.2 | 342 | – | –
3 | AGUGUCAUCGAGAAGGCCUCAACAUGAGGAUCACCCAUGUUGUAAUAUGGGAGGAUAUCGAUGAUACAGCUACGUUUCGUAGCA | – | – | 20.7 | 5.79
4 | CCGGAAAUAGAGGAUAUAGGACUGGAUACAGUCCUAGAAGGCUAUACAUGAGGAUCACCCAUGUGUCCUACCGG | 15.7 | 44 | – | –
5 | AUGCUAGUGUGAGGAUAUCAACAUGAGGAUCACCCAUGUUGGAAGUACCCGACAUGAGGUACGGAUGAGAAGGUACAUUAGCAU | 15.6 | 25.3 | – | –
6 | GUACGUGGACAGAAGGUGACAUGAGGAUCACCCAUGUUAGCUCGGGUACGAGCGAUCCGCGUGAUUGAGGAUAUGUCUGCGGGC | 39.7 | 59 | – | –
7 | UGACACUUGAGGGUCUCCCUUGACAUGAGGAUCACCCAUGUGCAGGAUAUACGUGUGAUGGUAUAGUAGAAGGGCACUCUAUGU | 27.7 | 35.6 | – | –
8 | ACAUACAUUCGAGGAUAUCGGUGAUUAAUUUUACGAGAAGGCGAUUUAAGAUAUAAUAUUUUAGACAUGAGGAUCACCCAUGUA | – | – | 25.3 | 23.1
9 | UAGCUUGAUUCUCGUGUAUACAUGAGGAUCACCCAUGUGACGCAGGAUAUAGGCGUGUUAGUAGCCUAGAAGGGCGAGCAGCGU | 153 | 235 | – | –
10 | UGAGCCUCGUGAGGAUAUACAUGAGGAUCACCCAUGUAAUAGGAUGAACGGUGGAAACACCGAAUGUAGAAGGCACGAGGCUCA | 82.2 | 869 | – | –
11 | AGACAUGUCCGAGGAUAUCUGGAAACAUUUCCAAGAGAAGGCGGACAUGAGGAUCACCCAUGUCUCUCCUCAUCAAAUCCAAGU | 10.7 | 90.9 | – | –
12 | GGGUCACAUGAGGAUCACCCAUGUGAGGAUAUGAUACUAUGUACUUCGGUACAUAGUAUCAGAAGGCACAUCCC | 19.2 | 35.7 | – | –
13 | UGUAUGGACAGAGGAUAUACGGAUAGGAUCUACUAUCUUUCUCAAAUAACAUGAGGAUCACCCAUGUAGAAGGCUGUCCAUACU | 22.4 | 136 | – | –
14 | CGUGAACAUGAGGAUCACCCAUGUGAAAAACGUAGAGGAUAUGUCACAUGAGUGUAAAAGACAGAAGGCUAUCGUG | – | – | 151 | 27.1
15 | UUCUUGGCAGGAUAUGCUUUUUUAGACAUGAGGAUCACCCAUGUGUUUAUUUUUUUUUUUGCAGAAGGGCCUUAAU | 16.4 | 19.5 | – | –
16 | AAUAAACAUGAGGAUCACCCAUGUCAGGAUAUCCUAAAUAAAAAAAUAUAAAGAAGAAGGAGAAGGGACUAAAA | 111 | 120 | – | –
17 | UGACUGAUAUAGAAGGGUAUGUGGGAAUUACAUGAGGAUCACCCAUGUUUUAUAGGAUAUGUAUAUAGUUUUUAAUCAAGUUUA | 48.2 | 36.8 | – | –
18 | UCGAUGCGAGGAUAUACUAAGGCAACUACUGCAGCUCAAAAACAUGAGGAUCACCCAUGUAGAAGGCGCAUAUA | 16 | 15.4 | – | –
19 | UUGGACGUCGUAGGAUAUGUAGGAUAUUCCUACAUGAGGAUCACCCAUGUUGACAUGGAAGGAGGACAGAAGGACGAUGUCCAU | – | – | 524 | 23.3
20 | GCCAGGCAUGUAGGAUAUCCAUUGCGUCGCGUUGGAGAAGGGCAGCACACAUGAGGAUCACCCAUGUGGUCACCCAUGUAGUGU | 612 | 594 | – | –
21 | AAAAUGUCAGGAUAUGCGAAGGCAUCUGACAGAUGAGGAUUGCAGAAGGGACAUGAGGAUCACCCAUGUAAAAA | 40.3 | 47.5 | – | –

Row | Sequence | apparent Kd [1] [nM] | apparent Kd [2] [nM] | apparent Kd [3] [nM] | apparent Kd [4] [nM]
22 | CAGUACUGAGGAUAUACAUGAGGAUCACCCAUGUGCUCAAAGUAGGAUACUACUAUUAGUAGAAGGCAGUACUG | 22.2 | 214 | – | –
23 | GUGUACAGAGGAUAUAUAUGAGCUAGGAAACUAGCAACCUCACAUGAGGAUCACCCAUGUAGAAGGCUGUACAC | 103 | 346 | – | –
24 | CUUUUGUGAGGAUAUUAGUAGUAAACAAACAAAAUUAUUACUGAGAAGGCACAUGAGGAUCACCCAUGUUCCUC | 39.7 | 637 | – | –
25 | UGACUAAAUGAAGGAUAUCUAAGCAUAAACCUGAGAGAAGGUCAUUUUUACAUGAGGAUCACCCAUGUUGUGAUUAAUGGGUCA | 88.7 | 137 | – | –
26 | CCGAAUGUCACAGGAUAUGGUCCGGGCUCGGGACCAGAAGGGUGAUCUCACAUGAGGAUCACCCAUGUGUAGGCGUUAGGCUAC | – | – | 36.7 | 249
27 | AGGGUAGUAGGAUAUACAUGAGGAUCACCCAUGUUUCCUUUACGUGACUGGUCCUAGUGUAGAAGGGCUAGCAC | 15.8 | 14.8 | – | –
28 | UAUUAAUACGAAGGAUAUGGUUACAUGAGGAUCACCCAUGUAUGUAUUUUGAUCUAAUAAUUUAACCAGAAGGUCGAAUAUAAA | 40.6 | 77.3 | – | –
29 | UAUUAUAUGGAGAAGGACAUGAGGAUCACCCAUGUCGCCGGGCCCGGGAAACCGGGCCCGGCCAUGUAGGAUAUCCGUAUGGUA | 6 | 7.96 | – | –
30 | GGAUAGGACAGAGGAUAUACAGAUAGGAUCUACUAUCAAACAAUCCUCACAUGAGGAUCACCCAUGUAGAAGGCUGUCCUAUCG | 103 | 688 | – | –
31 | GAUACACAUGAGGAUCACCCAUGUGAGGAUAUGCGUACGUUGUCCGUAGGCGACGUGCGCAGAAGGCGCGAGGU | 41.4 | 36.2 | – | –
32 | GGGAGACAUGAGGAUCACCCAUGUGAAAACGUGGCAGGAUAUGGAUGGAAACCAUACUGUCCAGAAGGGCCUUGUC | – | – | 47.4 | 37.8
33 | UAAAUGUGAGGAUAUCAGGUGUGCUAGCGUACUGGUACAUCUGAGAAGGCACAUGAGGAUCACCCAUGUUCCUU | 16.8 | 61.3 | – | –
34 | AUUAGCUCGUCAGGAUAUACGUCACUGCGUCAGCAGUGUGGUAAGAUCACAUGAGGAUCACCCAUGUAGAAGGGACGAGCUGAU | 13 | 289 | – | –
35 | CCCGCUGGAGGAUAUGCACUACGUGUGUUUUCUUUUGAGGCACAUGAGGAUCACCCAUGUAGAAGGCCACGCGG | 97.6 | 430 | – | –
36 | ACACGGUAUGUAGGAUAUGCAUAGCAUUGCUAUGCAGAAGGACAUGAGGAUCACCCAUGUAUGUAUUCCAUACUAAUCCCGUGG | 5.77 | 5.74 | – | –
37 | GGAUAGGACAGAGGAUAUACGUGCUAGAGAUACUAGCAAAAUUUCCUCACAUGAGGAUCACCCAUGUAGAAGGCUGUCUUAUCG | 16 | 191 | – | –
38 | GUGUACAGAGGAUAUACAUAAGCUAGGAAACUAGCAACCUCACAUGAGGAUCACCCAUGUAGAAGGCUGUACAC | 189 | 59.6 | – | –
39 | AAAAAACAUGAGGAUCACCCAUGUUAGGAUAUGCUAUGGAAAAUAAAAAAUAAACAUAGCAGAAGGAACAAAAA | 43.4 | 48.9 | – | –
40 | GGUACUCAAAGAGUACUGUUUUGAACAUGAGGAUCACCCAUGUAGGAUAUGCGAGUUUUGAAUUUGCAGAAGGACAUUUUUAGC | 17.2 | 18.9 | – | –
41 | GCGUAUUUAAGAUUUAUAAAACAGUCAGAAGGUGAUAAGACGACAUGAGGAUCACCCAUGUAAUUCAAGGAUAUGAAAAUGCGC | – | – | 48.6 | 22.1
42 | AUAUUAUUGAUCCAUUUUUUCAACAUGAGGAUCACCCAUGUGCAGGAUAUCGUGUGUUUUAUAAACGAGAAGGGCAAAUUCAUU | 82.6 | 218 | – | –
